Laboratory results: ChEMBL document CHEMBL3763019, “Discovery of benzenesulfonamide derivatives as potent PI3K/mTOR dual inhibitors with in vivo efficacies against hepatocellular carcinoma” (Bioorg Med Chem, 2016)
pIC50: −log10 of the molar value.

Key:
[1] = biological target: Phosphatidylinositol 4,5-bisphosphate 3-kinase catalytic subunit beta isoform (Homo sapiens, UniProt P42338); experiment: Inhibition of PI3K-beta (unknown origin) after 40 mins by ADP-Glo luminescent kinase assay
Method in brief: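 ADP-Glo reagent stopped the reaction (40 min), then detection reagent was added (60 min) and luminescence read. Percent inhibition was derived from RLU.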

[2] = biological target: Serine/threonine-protein kinase mTOR (Homo sapiens, UniProt P42345); experiment: Inhibition of mTOR kinase (unknown origin) assessed as suppression of ULight-4E-BP1 substrate phosphorylation incubated for 1 hr by lance ultra assay
SK-MEL-2 = experiment: Antiproliferative activity against human SK-MEL-2 cells incubated for 48 hrs by sulforhodamine B assay; format: functional; conditions: SK-MEL-2, 48 h
Method in brief: (§1)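 Run externally by the US National Cancer Institute as part of its 60 human cancer cell line cytotoxicity screen (NCI-60).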

[3] = Antiproliferative activity against human HL-60(TB) cells incubated for 48 hrs by sulforhodamine B assay; format: functional; conditions: HL-60, 48 h
[4] = Cytotoxicity against human Bel7404 cells after 72 hrs by MTT assay; format: functional, cell-based; conditions: BEL-7404, 72 h
Method in brief: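 Log-phase cells at 40,000–50,000 cells/mL in DMEM with 10% FBS and antibiotics were seeded and cultured overnight at 37 °C, 5% CO₂. Compounds were diluted in DMSO/PBS from 10^-4 to 10^-9 M and applied for 72 h. MTT (5 mg/mL stock) was then added for 4 h and absorbance read at 570 nm. IC50 came from nonlinear regression on triplicate wells, averaged.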

[5] = Antiproliferative activity against human OVCAR8 cells incubated for 48 hrs by sulforhodamine B assay; format: functional; conditions: OVCAR-8, 48 h; method in brief: as §1
MDA-MB-468 = experiment: Antiproliferative activity against human MDA-MB-468 cells incubated for 48 hrs by sulforhodamine B assay; format: functional; conditions: MDA-MB-468, 48 h; method in brief: as §1
[6] = read-out: pLC50 (the source's name) (converted)

Phosphatidylinositol 4,5-bisphosphate 3-kinase catalytic subunit beta isoform, sequence (P42338 whole entry, canonical isoform): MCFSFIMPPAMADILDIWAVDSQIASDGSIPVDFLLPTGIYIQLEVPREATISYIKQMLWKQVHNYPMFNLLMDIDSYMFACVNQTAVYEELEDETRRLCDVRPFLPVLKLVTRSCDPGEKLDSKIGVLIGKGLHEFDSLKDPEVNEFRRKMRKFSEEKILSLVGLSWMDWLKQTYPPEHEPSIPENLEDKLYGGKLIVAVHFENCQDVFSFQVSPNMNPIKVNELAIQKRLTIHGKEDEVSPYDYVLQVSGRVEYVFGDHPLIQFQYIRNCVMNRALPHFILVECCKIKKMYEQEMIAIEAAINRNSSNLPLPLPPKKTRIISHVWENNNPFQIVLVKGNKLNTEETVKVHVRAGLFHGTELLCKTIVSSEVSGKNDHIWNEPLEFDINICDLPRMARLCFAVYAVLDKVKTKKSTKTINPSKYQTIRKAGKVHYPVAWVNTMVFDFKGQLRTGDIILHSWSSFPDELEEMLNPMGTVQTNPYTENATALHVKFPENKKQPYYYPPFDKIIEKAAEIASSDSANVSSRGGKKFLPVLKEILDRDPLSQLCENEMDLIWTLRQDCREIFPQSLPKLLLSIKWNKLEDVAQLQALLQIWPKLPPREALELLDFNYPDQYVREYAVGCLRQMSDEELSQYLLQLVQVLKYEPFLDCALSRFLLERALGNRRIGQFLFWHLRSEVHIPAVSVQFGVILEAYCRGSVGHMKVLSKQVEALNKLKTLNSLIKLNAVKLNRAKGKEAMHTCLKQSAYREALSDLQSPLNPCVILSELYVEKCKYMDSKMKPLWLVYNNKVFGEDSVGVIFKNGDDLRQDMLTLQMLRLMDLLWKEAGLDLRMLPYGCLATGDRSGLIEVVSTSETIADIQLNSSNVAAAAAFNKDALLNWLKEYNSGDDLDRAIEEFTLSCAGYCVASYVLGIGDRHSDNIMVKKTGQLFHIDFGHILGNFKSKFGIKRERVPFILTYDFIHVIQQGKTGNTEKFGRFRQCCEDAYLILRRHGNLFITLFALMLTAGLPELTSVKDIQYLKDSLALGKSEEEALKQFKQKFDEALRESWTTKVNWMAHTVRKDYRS

COc1ncc(-c2ccc3nccc(C#CCN4CCN(S(C)(=O)=O)CC4)c3c2)cc1NS(=O)(=O)c1ccc(F)cc1F
pIC50 [1]: 8.03 | pIC50 [2]: 8.27 | GI50 (SK-MEL-2): 110 nM | CC50 (SK-MEL-2; [6]): 26.3 µM | TGI (SK-MEL-2; read-out: pTGI (converted)): 871 nM | GI50 [3]: 19.5 nM | CC50 [3, 6]: > 100 µM | TGI ([3]; read-out: pTGI (converted)): 1450 nM | pIC50 [4]: 7.70 | GI50 [5]: 251 nM | CC50 [5, 6]: 67.6 µM | TGI ([5]; read-out: pTGI (converted)): 10.7 µM | GI50 (MDA-MB-468): 17 nM | CC50 (MDA-MB-468; [6]): 1380 nM | TGI (MDA-MB-468; read-out: pTGI (converted)): 85.1 nM
